# Assay results of several laboratories.
# Lines come from different studies, so protocols differ.
# Target: Serine/threonine-protein kinase STK11 (STK11, Homo sapiens, UniProt Q15831)
# Residues used in one study (Q15831 1-433): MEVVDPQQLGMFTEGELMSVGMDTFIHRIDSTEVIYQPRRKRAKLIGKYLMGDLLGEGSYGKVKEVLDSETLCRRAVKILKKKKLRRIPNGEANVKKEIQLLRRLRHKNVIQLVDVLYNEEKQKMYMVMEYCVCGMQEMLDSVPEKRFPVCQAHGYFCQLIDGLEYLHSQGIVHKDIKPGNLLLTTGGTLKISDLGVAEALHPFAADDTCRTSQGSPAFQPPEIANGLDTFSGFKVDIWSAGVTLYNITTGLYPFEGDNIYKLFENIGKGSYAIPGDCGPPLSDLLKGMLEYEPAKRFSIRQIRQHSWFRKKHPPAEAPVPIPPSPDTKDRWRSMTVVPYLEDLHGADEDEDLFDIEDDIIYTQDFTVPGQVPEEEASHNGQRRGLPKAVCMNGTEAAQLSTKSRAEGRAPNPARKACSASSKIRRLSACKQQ
SMILES,read-out,mode,method,tested at,endpoint,result
CCCOc1ccc(OC)c(F)c1C(=O)c1ccc(C(=O)N[C@@H]2CNC[C@H]2NC(=O)c2ccc3[nH]ncc3c2)cc1,enzyme activity,inhibitor,,10 µM,remaining activity,92%
COc1cc(Nc2cnc(C#N)c(O[C@H](C)CN(C)C)n2)ncc1-c1cnn(C)c1,enzyme activity,inhibitor,radiometric,10 µM,remaining activity,64%
N#CC1(c2ccccn2)CCN(Cc2cc(C(=O)N3CCCC3)c(=O)n3ccccc23)CC1,cell-free assay,,competition with immobilised ligand,1 µM,remaining binding,77%
Cn1c(=O)n(-c2ccc(C(C)(C)C#N)cc2)c2c3cc(-c4cnc5ccccc5c4)ccc3ncc21,enzyme activity,inhibitor,,10 µM,remaining activity,105%
CNC(=O)c1ccc(Nc2ncc(C(F)(F)F)c(NCc3nccnc3N(C)S(C)(=O)=O)n2)cc1,cell-free assay,,competition with immobilised ligand,0.1 µM,remaining binding,100%
Cc1ccc(NC(=O)c2ccc(C)c(C(F)(F)F)c2)cc1C#Cc1nn(C2CCC(O)CC2)c2ncnc(N)c12 (centres unmarked),cell-free assay,,,10 µM,remaining signal,94%
Cc1ccc(NC(=O)c2ccc(CN3CCN(C)CC3)cc2)cc1Nc1nc(-c2cccnc2)cs1,cell-free assay,,,0.5 µM,remaining signal,102%
COc1cc(/C=C/C(=O)CC(=O)/C=C/c2ccc(O)c(OC)c2)ccc1O,enzyme activity,inhibitor,,1 µM,activity vs control,95%
CCCCN(CCCC)C(=O)CN1C[C@@H](c2cc(OC)c3c(c2)OCO3)[C@H](C(=O)O)[C@H]1CC(C)(C)CCC,cell-free assay,,competition with immobilised ligand,1 µM,remaining binding,82.2%
Cc1ccc(Nc2nccc(N(C)c3ccc4c(C)n(C)nc4c3)n2)cc1S(N)(=O)=O,enzyme activity,inhibitor,,10 µM,inhibition,-2%
Cc1sc(C(=O)NC2COC2)cc1-n1cc(NC(=O)Nc2c(F)cccc2Cl)cn1,enzyme activity,inhibitor,,10 µM,remaining activity,97.6%
CN(c1nccc(-c2cnn3ncccc23)n1)C1CC1,cell-free assay,,,1 µM,remaining signal,100%
FC(F)(F)c1ccc2c(c1)nc(-c1cccnc1)n2C1CC1,cell-free assay,,competition with immobilised ligand,1 µM,remaining binding,100%
Cc1cnc(NC2CCOCC2)nc1-n1cnc(C(=O)NC(CN)c2cc(F)cc(Cl)c2)c1 (centres unmarked),enzyme activity,inhibitor,radiometric,1 µM,remaining activity,104%
C[C@@H]1CN(c2cc(-c3nn(C)c4ccc(OC5(C)CC5)cc34)ncn2)C[C@H](C)O1,cell-free assay,,competition with immobilised ligand,1 µM,remaining binding,94%
CNC(=O)c1cc(Oc2ccc(NC(=O)Nc3ccc(Cl)c(C(F)(F)F)c3)cc2)ccn1,cell-free assay,,,0.5 µM,remaining signal,104%
FC(F)(F)Oc1cccc(-c2cnc3ccc(-c4ccncc4)nn23)c1,enzyme activity,inhibitor,radiometric,1 µM,activity vs control,89%
